Laboratory results as given in ChEMBL document CHEMBL1687776, “Origin and molecular evolution of the determinant of methicillin resistance in staphylococci” (2010).
Converted amounts (≈) assume the structure as drawn.

Assays:
Staphylococcus vitulinus [1] = experiment: Antibacterial activity against methicillin-resistant mecA-positive Staphylococcus vitulinus SVMP02 by agar dilution method; assay type: functional; conditions: Mammaliicoccus vitulinus
Method in brief: (§1)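 MIC by agar dilution on Mueller-Hinton agar per CLSI guidance; resistance judged against CLSI breakpoints. Strains were animal or food isolates (type strains for S. sciuri subspecies), typed by hsp60 and/or sodA sequencing; mecA homologue carriage checked by PCR with degenerate primers. Agents tested: oxacillin, ampicillin, ceftizoxime, ceftriaxone, cefoxitin.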

Staphylococcus vitulinus [2] = experiment: Antibacterial activity against mecA-negative Staphylococcus vitulinus SVMN05 by agar dilution method; assay type: functional; conditions: Mammaliicoccus vitulinus; method in brief: as §1
[3] = test system: Staphylococcus fleurettii; experiment: Antibacterial activity against methicillin-resistant mecA-positive Staphylococcus fleurettii SFMP03 by agar dilution method; assay type: functional; conditions: Mammaliicoccus fleurettii; method in brief: as §1
Staphylococcus vitulinus [4] = experiment: Antibacterial activity against mecA-negative Staphylococcus vitulinus SVMN02 by agar dilution method; assay type: functional; conditions: Mammaliicoccus vitulinus; method in brief: as §1
Staphylococcus vitulinus [5] = experiment: Antibacterial activity against mecA-negative Staphylococcus vitulinus SVMN04 by agar dilution method; assay type: functional; conditions: Mammaliicoccus vitulinus; method in brief: as §1
Staphylococcus vitulinus [6] = experiment: Antibacterial activity against mecA-negative Staphylococcus vitulinus SVMN10 by agar dilution method; assay type: functional; conditions: Mammaliicoccus vitulinus
Method in brief: (§2)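 MIC by agar dilution on Mueller-Hinton agar following CLSI guidelines. Resistance was assigned using CLSI breakpoints. Agents tested were oxacillin, ampicillin, ceftizoxime, ceftriaxone and cefoxitin. Strains were from animal or food sources and identified by hsp60 and/or sodA sequencing. mecA absence was assessed by PCR with degenerate primers for mecA and its homologues.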

[7] = Antibacterial activity against methicillin-resistant mecA-positive Staphylococcus sciuri subsp. rodentium ATCC 700061T by agar dilution method; assay type: functional; conditions: Mammaliicoccus sciuri; method in brief: as §1
[8] = Antibacterial activity against mecA-positive Staphylococcus sciuri subsp. carnaticus ATCC 700058T by agar dilution method; conditions: Mammaliicoccus sciuri
Staphylococcus vitulinus [9] = experiment: Antibacterial activity against methicillin-resistant mecA-positive Staphylococcus vitulinus SVMP03 by agar dilution method; assay type: functional; conditions: Mammaliicoccus vitulinus; method in brief: as §1
Staphylococcus vitulinus [10] = experiment: Antibacterial activity against mecA-negative Staphylococcus vitulinus SVMN03 by agar dilution method; assay type: functional; conditions: Mammaliicoccus vitulinus; method in brief: as §2
[11] = test system: Staphylococcus fleurettii; experiment: Antibacterial activity against methicillin-resistant mecA-positive Staphylococcus fleurettii SFMP01(CCUG 43834T) by agar dilution method; assay type: functional; conditions: Mammaliicoccus fleurettii; method in brief: as §1
[12] = test system: Staphylococcus fleurettii; experiment: Antibacterial activity against methicillin-resistant mecA-positive Staphylococcus fleurettii SFMP06 by agar dilution method; assay type: functional; conditions: Mammaliicoccus fleurettii; method in brief: as §1
Staphylococcus vitulinus [13] = experiment: Antibacterial activity against mecA-negative Staphylococcus vitulinus SVMN14 by agar dilution method; assay type: functional; conditions: Mammaliicoccus vitulinus; method in brief: as §1
Mammaliicoccus lentus = experiment: Antibacterial activity against mecA-negative Staphylococcus lentus ATCC 29070T by agar dilution method; assay type: functional; method in brief: as §2
Staphylococcus vitulinus [14] = experiment: Antibacterial activity against mecA-negative Staphylococcus vitulinus SVMN08 by agar dilution method; assay type: functional; conditions: Mammaliicoccus vitulinus; method in brief: as §2
Staphylococcus vitulinus [15] = experiment: Antibacterial activity against methicillin-resistant mecA-positive Staphylococcus vitulinus SVMP04 by agar dilution method; assay type: functional; conditions: Mammaliicoccus vitulinus; method in brief: as §1
Staphylococcus vitulinus [16] = experiment: Antibacterial activity against mecA-negative Staphylococcus vitulinus SVMN12 by agar dilution method; assay type: functional; conditions: Mammaliicoccus vitulinus; method in brief: as §1
[17] = test system: Staphylococcus fleurettii; experiment: Antibacterial activity against methicillin-resistant mecA-positive Staphylococcus fleurettii SFMP07 by agar dilution method; assay type: functional; conditions: Mammaliicoccus fleurettii; method in brief: as §1
[18] = test system: Staphylococcus fleurettii; experiment: Antibacterial activity against methicillin-resistant mecA-positive Staphylococcus fleurettii SFMP05 by agar dilution method; assay type: functional; conditions: Mammaliicoccus fleurettii; method in brief: as §1
[19] = test system: Staphylococcus fleurettii; experiment: Antibacterial activity against methicillin-resistant mecA-positive Staphylococcus fleurettii SFMP04 by agar dilution method; assay type: functional; conditions: Mammaliicoccus fleurettii; method in brief: as §1
Staphylococcus vitulinus [20] = experiment: Antibacterial activity against methicillin-resistant mecA-positive Staphylococcus vitulinus SVMP01 by agar dilution method; assay type: functional; conditions: Mammaliicoccus vitulinus; method in brief: as §1
Staphylococcus vitulinus [21] = experiment: Antibacterial activity against mecA-negative Staphylococcus vitulinus SVMN11 by agar dilution method; assay type: functional; conditions: Mammaliicoccus vitulinus; method in brief: as §1
Staphylococcus vitulinus [22] = experiment: Antibacterial activity against methicillin-resistant mecA-positive Staphylococcus vitulinus SVMP06 by agar dilution method; assay type: functional; conditions: Mammaliicoccus vitulinus; method in brief: as §1
[23] = test system: Staphylococcus fleurettii; experiment: Antibacterial activity against mecA-negative Staphylococcus fleurettii SFMN02 by agar dilution method; assay type: functional; conditions: Mammaliicoccus fleurettii; method in brief: as §2
Staphylococcus vitulinus [24] = experiment: Antibacterial activity against mecA-negative Staphylococcus vitulinus SVMN07 by agar dilution method; assay type: functional; conditions: Mammaliicoccus vitulinus; method in brief: as §1
Staphylococcus vitulinus [25] = experiment: Antibacterial activity against mecA-negative Staphylococcus vitulinus SVMN09 by agar dilution method; assay type: functional; conditions: Mammaliicoccus vitulinus; method in brief: as §1
Staphylococcus vitulinus [26] = experiment: Antibacterial activity against mecA-negative Staphylococcus vitulinus SVMN06 by agar dilution method; assay type: functional; conditions: Mammaliicoccus vitulinus; method in brief: as §1
[27] = test system: Staphylococcus fleurettii; experiment: Antibacterial activity against methicillin-resistant mecA-positive Staphylococcus fleurettii SFMP02 by agar dilution method; assay type: functional; conditions: Mammaliicoccus fleurettii; method in brief: as §1
[28] = test system: Staphylococcus fleurettii; experiment: Antibacterial activity against mecA-negative Staphylococcus fleurettii SFMN01 by agar dilution method; assay type: functional; conditions: Mammaliicoccus fleurettii; method in brief: as §2
[29] = Antibacterial activity against methicillin-resistant mecA-positive Staphylococcus sciuri subsp. sciuri ATCC 29062T by agar dilution method; assay type: functional; conditions: Mammaliicoccus sciuri; method in brief: as §1
[30] = test system: Staphylococcus fleurettii; experiment: Antibacterial activity against methicillin-resistant mecA-positive Staphylococcus fleurettii SFMP08 by agar dilution method; assay type: functional; conditions: Mammaliicoccus fleurettii; method in brief: as §1
Staphylococcus vitulinus [31] = experiment: Antibacterial activity against mecA-negative Staphylococcus vitulinus SVMN13 by agar dilution method; assay type: functional; conditions: Mammaliicoccus vitulinus; method in brief: as §2
Staphylococcus vitulinus [32] = experiment: Antibacterial activity against methicillin-resistant mecA-positive Staphylococcus vitulinus SVMP05 by agar dilution method; assay type: functional; conditions: Mammaliicoccus vitulinus; method in brief: as §1
Staphylococcus vitulinus [33] = experiment: Antibacterial activity against mecA-negative Staphylococcus vitulinus SVMN01 (ATCC 51145T) by agar dilution method; assay type: functional; conditions: Mammaliicoccus vitulinus; method in brief: as §2

SMILES | MIC (Staphylococcus vitulinus [1]) [µg/mL] | MIC (Staphylococcus vitulinus [2]) [µg/mL] | MIC [3] [µg/mL] | MIC (Staphylococcus vitulinus [4]) [µg/mL] | MIC (Staphylococcus vitulinus [5]) [µg/mL] | MIC (Staphylococcus vitulinus [6]) [µg/mL] | MIC [7] [µg/mL] | MIC [8] [µg/mL] | MIC (Staphylococcus vitulinus [9]) [µg/mL] | MIC (Staphylococcus vitulinus [10]) [µg/mL] | MIC [11] [µg/mL] | MIC [12] [µg/mL] | MIC (Staphylococcus vitulinus [13]) [µg/mL] | MIC (Mammaliicoccus lentus) [µg/mL] | MIC (Staphylococcus vitulinus [14]) [µg/mL] | MIC (Staphylococcus vitulinus [15]) [µg/mL] | MIC (Staphylococcus vitulinus [16]) [µg/mL] | MIC [17] [µg/mL] | MIC [18] [µg/mL] | MIC [19] [µg/mL] | also measured
Cc1onc(-c2ccccc2)c1C(=O)N[C@@H]1C(=O)N2[C@@H]1SC(C)(C)[C@@H]2C(=O)O [OXACILLIN] | 0.5 (≈ 1.25 µM) | 0.25 (≈ 0.623 µM) | 128 (≈ 319 µM) | 0.5 (≈ 1.25 µM) | 0.5 (≈ 1.25 µM) | 0.5 (≈ 1.25 µM) | 0.5 (≈ 1.25 µM) | 1 (≈ 2.49 µM) | 0.5 (≈ 1.25 µM) | 0.5 (≈ 1.25 µM) | 64 (≈ 159 µM) | 64 (≈ 159 µM) | 0.5 (≈ 1.25 µM) | 0.5 (≈ 1.25 µM) | 0.5 (≈ 1.25 µM) | 0.5 (≈ 1.25 µM) | 0.5 (≈ 1.25 µM) | 8 (≈ 19.9 µM) | 32 (≈ 79.7 µM) | 128 (≈ 319 µM) | MIC (Staphylococcus vitulinus [20]): 0.5 µg/mL (≈ 1.25 µM); MIC (Staphylococcus vitulinus [21]): 0.5 µg/mL (≈ 1.25 µM); MIC (Staphylococcus vitulinus [22]): 0.5 µg/mL (≈ 1.25 µM); MIC [23]: 0.5 µg/mL (≈ 1.25 µM); MIC (Staphylococcus vitulinus [24]): 0.5 µg/mL (≈ 1.25 µM); MIC (Staphylococcus vitulinus [25]): 0.5 µg/mL (≈ 1.25 µM); MIC (Staphylococcus vitulinus [26]): 0.5 µg/mL (≈ 1.25 µM); MIC [27]: 8 µg/mL (≈ 19.9 µM); MIC [28]: 0.5 µg/mL (≈ 1.25 µM); MIC [29]: 0.5 µg/mL (≈ 1.25 µM); MIC [30]: 64 µg/mL (≈ 159 µM); MIC (Staphylococcus vitulinus [31]): 0.5 µg/mL (≈ 1.25 µM); MIC (Staphylococcus vitulinus [32]): 0.5 µg/mL (≈ 1.25 µM); MIC (Staphylococcus vitulinus [33]): 0.5 µg/mL (≈ 1.25 µM)
CO/N=C(\C(=O)N[C@@H]1C(=O)N2C(C(=O)O)=C(CSc3nc(=O)c(O)nn3C)CS[C@H]12)c1csc(N)n1 [CEFTRIAXONE] | 2 (≈ 3.61 µM) | 1 (≈ 1.8 µM) | 64 (≈ 115 µM) | 4 (≈ 7.21 µM) | 2 (≈ 3.61 µM) | 1 (≈ 1.8 µM) | 8 (≈ 14.4 µM) | 8 (≈ 14.4 µM) | 4 (≈ 7.21 µM) | 1 (≈ 1.8 µM) | 16 (≈ 28.9 µM) | 32 (≈ 57.7 µM) | 2 (≈ 3.61 µM) | 2 (≈ 3.61 µM) | 0.25 (≈ 0.451 µM) | 2 (≈ 3.61 µM) | 1 (≈ 1.8 µM) | 8 (≈ 14.4 µM) | 8 (≈ 14.4 µM) | 64 (≈ 115 µM) | MIC (Staphylococcus vitulinus [20]): 4 µg/mL (≈ 7.21 µM); MIC (Staphylococcus vitulinus [21]): 4 µg/mL (≈ 7.21 µM); MIC (Staphylococcus vitulinus [22]): 2 µg/mL (≈ 3.61 µM); MIC [23]: 4 µg/mL (≈ 7.21 µM); MIC (Staphylococcus vitulinus [24]): 2 µg/mL (≈ 3.61 µM); MIC (Staphylococcus vitulinus [25]): 2 µg/mL (≈ 3.61 µM); MIC (Staphylococcus vitulinus [26]): 4 µg/mL (≈ 7.21 µM); MIC [27]: 16 µg/mL (≈ 28.9 µM); MIC [28]: 4 µg/mL (≈ 7.21 µM); MIC [29]: 8 µg/mL (≈ 14.4 µM); MIC [30]: 16 µg/mL (≈ 28.9 µM); MIC (Staphylococcus vitulinus [31]): 1 µg/mL (≈ 1.8 µM); MIC (Staphylococcus vitulinus [32]): 4 µg/mL (≈ 7.21 µM); MIC (Staphylococcus vitulinus [33]): 8 µg/mL (≈ 14.4 µM)
CC1(C)S[C@@H]2[C@H](NC(=O)[C@H](N)c3ccccc3)C(=O)N2[C@H]1C(=O)O [AMPICILLIN] | < 0.063 | < 0.063 | 1 (≈ 2.86 µM) | < 0.063 | < 0.063 | < 0.063 | 0.125 (≈ 0.358 µM) | 0.125 (≈ 0.358 µM) | < 0.063 | < 0.063 | 1 (≈ 2.86 µM) | 1 (≈ 2.86 µM) | < 0.063 | < 0.063 | < 0.063 | < 0.063 | < 0.063 | 0.25 (≈ 0.715 µM) | 0.25 (≈ 0.715 µM) | 1 (≈ 2.86 µM) | MIC (Staphylococcus vitulinus [20]): < 0.063 µg/mL; MIC (Staphylococcus vitulinus [21]): 0.125 µg/mL (≈ 0.358 µM); MIC (Staphylococcus vitulinus [22]): < 0.063 µg/mL; MIC [23]: 0.125 µg/mL (≈ 0.358 µM); MIC (Staphylococcus vitulinus [24]): < 0.063 µg/mL; MIC (Staphylococcus vitulinus [25]): < 0.063 µg/mL; MIC (Staphylococcus vitulinus [26]): < 0.063 µg/mL; MIC [27]: 1 µg/mL (≈ 2.86 µM); MIC [28]: 0.125 µg/mL (≈ 0.358 µM); MIC [29]: 0.125 µg/mL (≈ 0.358 µM); MIC [30]: 1 µg/mL (≈ 2.86 µM); MIC (Staphylococcus vitulinus [31]): < 0.063 µg/mL; MIC (Staphylococcus vitulinus [32]): < 0.063 µg/mL; MIC (Staphylococcus vitulinus [33]): 0.125 µg/mL (≈ 0.358 µM)
